A selection: hits, their analogues and other compounds. The true share with any hit is near 0.61%.
Xi reactivation = activators of X-chromosome reactivation in mouse fibroblasts; XiGFP mouse fibroblasts, % GFP-positive cells imaging, 3 d; cells co-treated with 5-aza-dC sensitizer; scaled so ellipticine positive control = 100%; activation, % at 7.58 µM; 360,000 tested, 0.055% active;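 active means mean normalized replicate activation at least 10% and every replicate at or above 10%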
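Material: XiGFP fibroblasts, SV40-immortalized. Buffer or medium: DMEM plus 5-aza-dC sensitizer. Compound: single concentration per compound, delivered by pin transfer. Times: 3 days compound exposure. Controls: ellipticine 6 µM.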
CFTR F508del cor = correctors of CFTR F508del function in bronchial epithelial cells. CFBE cells, YFP halide quenching; stimulated with forskolin plus potentiator P3; % fluorescence drop versus neutral controls. activity (quench increase), % at 7.58 µM. 350,000 tested, 0.36% active;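 active means mean added fluorescence quench of at least 8% versus neutral control, with both replicates also reaching 8%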;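 further: cells transiently co-express mutant CFTR-F508del with the halide-sensitive YFP; corrector assay measuring rescue of mutant channel to the surface after 24 h compound exposure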
E-selectin induc = induces E-selectin expression in human endothelial cells. AID 686992. HUVEC E-selectin immunofluorescence imaging; normalized: neutral wells 0, TNF-alpha wells 100. P16581. activation, % at 7.58 µM. 260,000 tested, 0.37% active;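 active means mean E-selectin-positive cell signal at least 10% of the positive control, reached in at least 60% of replicates, without over 20% cell loss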
Target sequence (P16581 whole entry, looked up): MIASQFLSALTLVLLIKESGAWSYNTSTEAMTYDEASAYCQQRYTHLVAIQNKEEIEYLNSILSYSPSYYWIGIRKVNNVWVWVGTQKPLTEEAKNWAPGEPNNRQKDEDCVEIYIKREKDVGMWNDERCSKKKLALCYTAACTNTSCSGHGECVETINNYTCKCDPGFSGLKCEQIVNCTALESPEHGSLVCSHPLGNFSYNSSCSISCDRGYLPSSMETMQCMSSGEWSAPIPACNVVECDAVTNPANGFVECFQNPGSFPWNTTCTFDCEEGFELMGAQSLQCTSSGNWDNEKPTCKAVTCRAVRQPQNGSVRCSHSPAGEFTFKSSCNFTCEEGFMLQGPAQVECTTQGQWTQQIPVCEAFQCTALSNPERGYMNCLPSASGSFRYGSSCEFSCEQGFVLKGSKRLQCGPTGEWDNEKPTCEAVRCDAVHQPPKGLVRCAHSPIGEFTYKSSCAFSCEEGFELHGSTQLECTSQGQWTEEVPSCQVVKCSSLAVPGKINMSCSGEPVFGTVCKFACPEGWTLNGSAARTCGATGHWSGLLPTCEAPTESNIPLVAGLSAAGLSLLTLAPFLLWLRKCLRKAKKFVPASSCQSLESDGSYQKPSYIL
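System: HUVEC / Compound: single concentration / Signal: immunofluorescence imaging / Read-out: percent E-selectin-positive cells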
Numbers stand for hits; n = inactive; x = not tested or not shown; ! = not confirmed by another sample.

SMILES	Xi reactivation	CFTR F508del cor	E-selectin induc
Cc1ccc(C2=CC(=O)C[C@H](c3ccc4c(c3)OCO4)C2)cc1	n	n	n
C[C@H]1CN([C@@H](C)CO)C(=O)Cc2cc(NC(=O)Nc3ccc4c(c3)OCO4)ccc2O[C@@H]1CN(C)C	n	n	233
Cc1noc(C)c1S(=O)(=O)N(C)C[C@H]1Oc2ccc(NC(=O)Nc3ccc4c(c3)OCO4)cc2C(=O)N([C@@H](C)CO)C[C@H]1C	n	n	n
COc1ccc(S(=O)(=O)Nc2ccc3c(c2)C(=O)N([C@H](C)CO)C[C@H](C)[C@@H](CN(C)CC2CCCCC2)OCCCC[C@H](C)O3)cc1	n	n	n
C[C@@H]1CN([C@@H](C)CO)C(=O)c2cccc(NC(=O)C3CC3)c2O[C@H]1CN(C)Cc1ccc(Oc2ccccc2)cc1	n	n	n
COC(=O)c1ccc(CNC(=O)c2ccc(OC)c(S(=O)(=O)NC3CCCC3)c2)cc1	n	n	98.6
COc1ccccc1N1CCN(/N=C/c2cccc(OC)c2O)CC1	n	n	x
CC(C)NC(=O)Nc1cccc2c1O[C@@H](CN(C)Cc1ccc(Cl)c(Cl)c1)[C@H](C)CN([C@@H](C)CO)C2=O	n	n	n
CC(=O)Nc1cccc(-c2ccnc3c2CC(C)(C(=O)NCc2cccs2)O3)c1 (centres undefined)	n	9.9	n
C[C@H]1CN([C@@H](C)CO)C(=O)Cc2cc(NS(C)(=O)=O)ccc2O[C@H]1CN(C)Cc1ccncc1	n	n	n
CN(C(=O)COC(=O)c1n[nH]c(=O)c2ccccc12)c1ccccc1	n	n	38
COc1cc(OC)cc(-c2cc3ccc(OC)cc3cn2)c1	n	10	x
COc1ccc(S(=O)(=O)Nc2ccc3c(c2)CC(=O)N([C@H](C)CO)C[C@H](C)[C@H](CN(C)C(=O)NC2CCCCC2)O3)cc1	n	n	76
C[C@@H]1CN([C@@H](C)CO)C(=O)Cc2cc(N(C)C)ccc2O[C@@H]1CN(C)Cc1ccc(C(=O)Nc2ccccc2N)cc1	n	15	n
COCOc1cccc(CN2CCC2(C)C(=O)Nc2ccc(C)cc2)c1 (centres undefined)	n	n	n
C=CCN(Cc1ccccc1)C(=O)[C@@H]1N(C(C)(C)C)C(=O)[C@H]2[C@H](C(=O)O)[C@@H]3C=C[C@]12O3	x	n	x
COc1ccc(S(=O)(=O)Cc2ccc(C(=O)N3CCN(c4cccc(C)c4)C(C)C3)o2)cc1 (centres undefined)	n	9.3	x
COc1ccc(CNC(=O)C[C@H]2CC[C@@H](NS(=O)(=O)c3cccc(OC)c3)[C@@H](CO)O2)cc1	n	n	n
COc1ccc(C2CN=NC23CCc2ccccc2C3=O)cc1 (centres undefined)	n	16	n
S=C1NC2=C(CCCC2=C2SCCCS2)C(c2ccccc2)N1 (centres undefined)	n	n	x
COc1cccc(S(=O)(=O)N2CC3(CN(C(=O)Nc4cccc(F)c4)[C@H](CO)c4[nH]c5cc(OC)ccc5c43)C2)c1	n	n	n
O=C(CN(C(=O)CNC(=O)c1cccs1)c1ccccc1F)NC1CCCCC1	n	n	n
C[C@@H]1CCCCO[C@@H](CN(C)CC2CCCCC2)[C@@H](C)CN([C@H](C)CO)C(=O)c2cc(NS(=O)(=O)c3ccccc3)ccc2O1	n	n	n
CCC(=O)N1[C@H](CNC(=O)CN(C)C)[C@H](c2ccc(C3=CCCC3)cc2)[C@@H]1CO	n	n	n
Cc1ccc(C(=O)NNC(=O)c2ccc(S(=O)(=O)N3CCCCC3)cc2)cc1	n	9.8	x
SMILES	Xi reactivation	CFTR F508del cor	E-selectin induc
C[C@@H]1CN([C@H](C)CO)C(=O)Cc2cc(NS(=O)(=O)c3ccccc3)ccc2O[C@H]1CN(C)Cc1ccc(C(F)(F)F)cc1	n	n	n
C[C@H]1CN([C@@H](C)CO)C(=O)c2cc(NC(=O)Nc3ccc(C(F)(F)F)cc3)ccc2O[C@H]1CN(C)S(=O)(=O)c1ccccc1	n	n	n
COc1ccc(NC(=O)N(C)C[C@H]2Oc3cc(C#CCC(C)C)ccc3S(=O)(=O)N([C@H](C)CO)C[C@H]2C)cc1	n	n	n
Cc1noc(C)c1NC(=O)Nc1ccc2c(c1)CC(=O)N([C@@H](C)CO)C[C@H](C)[C@@H](CN(C)S(=O)(=O)c1ccccc1)O2	n	n	49
Cc1ccccc1N(CC(=O)NC1CCCCC1)C(=O)CNC(=O)c1cccs1	n	n	45
Cc1noc(C)c1NC(=O)Nc1cccc2c1O[C@@H](CN(C)Cc1ccc(Oc3ccccc3)cc1)[C@@H](C)CN([C@@H](C)CO)C2=O	n	n	n
C[C@@H]1CN([C@@H](C)CO)C(=O)c2c(c3ccccc3n2C)-c2ccccc2CO[C@H]1CN(C)C	n	n	n
COc1cccc(CNC(=O)c2ccc(OC)c(S(=O)(=O)NC3CCCC3)c2)c1	n	n	n
COc1ccc(S(=O)(=O)N(C)C[C@H]2OCCCC[C@@H](C)Oc3ccc(NC(=O)Nc4cccc5ccccc45)cc3C(=O)N([C@@H](C)CO)C[C@H]2C)cc1	n	n	n
C[C@@H]1CN([C@H](C)CO)C(=O)Cc2cc(NC(=O)Nc3ccc(F)cc3)ccc2O[C@H]1CN(C)S(=O)(=O)c1ccccc1	n	n	n
COc1ccc(C2=NOC(C(=O)NCc3ccccc3)C2)cc1 (centres undefined)	x	11	x
COc1ccccc1NC(=O)N[C@@H]1CC[C@H](CCNS(=O)(=O)c2ccc(C)cc2)O[C@@H]1CO	n	n	n
COC(=O)c1ccc(-n2c(C)nc(=O)c(-c3ccccc3)c2C)cc1	x	n	x
Cc1ccc(-n2c(=S)sc3c(=O)n(-c4ccccc4C)c(SCC(=O)O)nc32)cc1C	n	n	n
C[C@H](CO)N1C[C@H](C)[C@H](CN(C)Cc2ccc(C(F)(F)F)cc2)Oc2c(NS(C)(=O)=O)cccc2C1=O	n	n	n
C[C@@H]1CN([C@@H](C)CO)C(=O)c2cc(NC(=O)Nc3ccc4c(c3)OCO4)ccc2O[C@H]1CN(C)Cc1ccc(-c2ccccc2)cc1	n	n	60
C[C@H](CO)N1C[C@H](C)[C@H](CN(C)S(=O)(=O)c2ccc(F)cc2)Oc2ccc(NC(=O)Nc3ccc(F)cc3)cc2CC1=O	n	n	n
COc1cccc(S(=O)(=O)N(C)C[C@@H]2Oc3cc(C4=CCCCC4)ccc3S(=O)(=O)N([C@@H](C)CO)C[C@H]2C)c1	n	n	n
CC(C)NC(=O)Nc1cccc2c1O[C@H](CN(C)Cc1ccc(C(F)(F)F)cc1)[C@@H](C)CN([C@@H](C)CO)C2=O	n	n	n
O=C(NC1CCCC1)C1C(c2ccc(C(F)(F)F)cc2)=Nc2ccccc2N1C(=O)c1ccco1 (centres undefined)	n	n	n
COc1ccc(NC(=O)Nc2cccc3c2O[C@H](CN(C)C(=O)NC2CCCCC2)[C@H](C)CN([C@H](C)CO)C3=O)cc1	n	n	32
CN(C(=O)COC(=O)c1n[nH]c2ccccc12)c1ccccc1	n	n	x
O=C(COC(=O)CCc1nc2ccccc2c(=O)[nH]1)NC(c1ccccc1)c1ccccc1	n	n	n
C[C@@H]1CN([C@H](C)CO)C(=O)c2cccc(NC(=O)C3CCOCC3)c2O[C@@H]1CN(C)Cc1ccc(Oc2ccccc2)cc1	n	n	380
CC(=O)N1CCCCN2[C@H](CO)[C@H](c3ccc(-c4cccc(C(=O)N(C)C)c4)cc3)[C@@H]2C1	n	n	n
Cc1ccc(-c2ccc3c(c2)O[C@@H](CN(C)Cc2ccccn2)[C@@H](C)CN([C@@H](C)CO)S3(=O)=O)cc1	n	n	n
COc1ncnc(OC)c1S(=O)(=O)NCc1ccccc1	n	x	49.6
Cc1noc(C)c1S(=O)(=O)Nc1ccc2c(c1)C(=O)N([C@H](C)CO)C[C@@H](C)[C@@H](CN(C)Cc1ccc(Cl)c(Cl)c1)O2	n	n	x

Compound activity as filed in PubChem BioAssay.
